Activity calls are given as the source filed them. The calls are words filed in the database; no cut-off is given here.

T1 sequence (O43497 whole entry): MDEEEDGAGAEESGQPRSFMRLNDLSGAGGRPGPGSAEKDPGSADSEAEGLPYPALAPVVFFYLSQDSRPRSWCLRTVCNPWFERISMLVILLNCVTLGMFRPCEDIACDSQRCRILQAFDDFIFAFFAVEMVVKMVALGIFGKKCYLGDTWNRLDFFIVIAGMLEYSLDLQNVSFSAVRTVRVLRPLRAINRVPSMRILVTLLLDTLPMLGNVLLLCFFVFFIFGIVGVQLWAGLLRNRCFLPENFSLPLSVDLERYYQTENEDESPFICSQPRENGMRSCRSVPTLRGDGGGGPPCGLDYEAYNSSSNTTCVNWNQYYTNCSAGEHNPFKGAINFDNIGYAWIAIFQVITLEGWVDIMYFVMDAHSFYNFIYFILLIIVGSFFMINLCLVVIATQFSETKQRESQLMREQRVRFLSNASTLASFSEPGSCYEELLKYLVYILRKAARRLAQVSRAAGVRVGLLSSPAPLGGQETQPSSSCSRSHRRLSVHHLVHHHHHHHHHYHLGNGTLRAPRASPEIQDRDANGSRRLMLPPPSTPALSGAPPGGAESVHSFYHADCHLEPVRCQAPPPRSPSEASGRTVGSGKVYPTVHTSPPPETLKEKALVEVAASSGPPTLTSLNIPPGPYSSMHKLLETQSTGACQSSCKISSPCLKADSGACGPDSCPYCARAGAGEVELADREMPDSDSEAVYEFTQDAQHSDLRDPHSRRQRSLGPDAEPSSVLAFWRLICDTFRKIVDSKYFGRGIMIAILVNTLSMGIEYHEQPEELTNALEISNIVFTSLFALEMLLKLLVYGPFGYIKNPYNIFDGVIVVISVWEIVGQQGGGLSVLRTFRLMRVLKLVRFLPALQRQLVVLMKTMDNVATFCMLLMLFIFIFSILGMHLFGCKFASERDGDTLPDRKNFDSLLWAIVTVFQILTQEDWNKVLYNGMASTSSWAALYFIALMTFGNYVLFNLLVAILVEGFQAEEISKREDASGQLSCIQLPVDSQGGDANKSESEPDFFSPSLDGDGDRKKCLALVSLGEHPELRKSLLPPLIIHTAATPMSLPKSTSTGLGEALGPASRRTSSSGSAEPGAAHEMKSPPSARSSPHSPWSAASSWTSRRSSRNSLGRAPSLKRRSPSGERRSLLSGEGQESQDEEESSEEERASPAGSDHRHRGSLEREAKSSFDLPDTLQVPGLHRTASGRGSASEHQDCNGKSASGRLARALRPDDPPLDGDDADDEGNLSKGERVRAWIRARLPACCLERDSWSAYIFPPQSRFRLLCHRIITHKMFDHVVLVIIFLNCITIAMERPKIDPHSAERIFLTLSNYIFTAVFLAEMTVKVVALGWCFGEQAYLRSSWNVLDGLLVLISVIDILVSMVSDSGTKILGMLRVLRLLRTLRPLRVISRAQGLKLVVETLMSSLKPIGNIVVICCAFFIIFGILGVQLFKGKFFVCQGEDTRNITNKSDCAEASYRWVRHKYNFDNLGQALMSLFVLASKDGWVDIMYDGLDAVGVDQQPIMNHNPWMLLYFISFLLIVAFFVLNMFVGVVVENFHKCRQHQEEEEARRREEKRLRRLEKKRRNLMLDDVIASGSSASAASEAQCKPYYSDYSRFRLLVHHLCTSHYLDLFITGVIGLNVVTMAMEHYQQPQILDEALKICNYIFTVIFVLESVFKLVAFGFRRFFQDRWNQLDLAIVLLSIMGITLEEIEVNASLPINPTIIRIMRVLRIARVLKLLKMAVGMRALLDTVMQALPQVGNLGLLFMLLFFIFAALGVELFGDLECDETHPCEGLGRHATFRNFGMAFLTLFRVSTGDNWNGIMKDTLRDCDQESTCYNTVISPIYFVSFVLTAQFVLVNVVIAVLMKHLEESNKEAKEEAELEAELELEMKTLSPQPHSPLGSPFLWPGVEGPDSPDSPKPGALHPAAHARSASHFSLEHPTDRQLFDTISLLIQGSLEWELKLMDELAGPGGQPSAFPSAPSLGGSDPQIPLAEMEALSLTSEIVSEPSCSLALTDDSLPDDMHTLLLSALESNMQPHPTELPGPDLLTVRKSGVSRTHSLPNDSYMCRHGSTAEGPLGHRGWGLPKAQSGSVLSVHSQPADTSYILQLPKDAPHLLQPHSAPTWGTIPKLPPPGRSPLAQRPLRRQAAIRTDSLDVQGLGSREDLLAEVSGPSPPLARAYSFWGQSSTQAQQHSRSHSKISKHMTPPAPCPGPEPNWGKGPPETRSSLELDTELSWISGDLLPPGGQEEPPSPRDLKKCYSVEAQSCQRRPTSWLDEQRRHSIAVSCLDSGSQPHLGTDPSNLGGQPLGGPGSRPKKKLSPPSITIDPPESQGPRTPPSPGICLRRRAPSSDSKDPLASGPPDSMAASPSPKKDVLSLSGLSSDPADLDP

In the first assay the target is T1, Voltage-dependent T-type calcium channel subunit alpha-1G (Homo sapiens, UniProt O43497). As to the kind of experiment: Inhibition of T-type calcium channel Cav3.1 with alpha-1G subunit expressed in HEK293 cells at 100 uM by FDSS6000 assay. The assay is classed as cell-based. To be noted: 10 uM, in the assay text read “at 10 uM” for “at 100 uM”. In outline:
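HEK293 cells stably expressing α1G plus Kir2.1, grown in DMEM/10% FBS with geneticin and puromycin, plated at 4 × 10^4 cells/well and used next day. Loaded 60 min at room temperature with 5 µM fluo3/AM in Hepes-buffered saline, pH 7.4. Channels opened by depolarization with 70 mM KCl in buffer containing 10 mM CaCl2. Rise in intracellular Ca2+ read by fluorescence on FDSS6000.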
With `O=C(NCCCN1CCCC1)c1ccc2c(=O)n(Cc3ccccc3Cl)c(=O)[nH]c2c1`, the inhibition is 6.2%.
The same measure, in the same setting: to `O=C(NCCCN1CCOCC1)c1ccc2c(=O)n(Cc3ccc(Cl)cc3)c(=O)[nH]c2c1` belongs 9.7%.

The same assay, now with this note: 100 uM.
`CN1CCN(CCCNC(=O)c2ccc3c(=O)n(Cc4ccccc4F)c(=O)[nH]c3c2)CC1`: the inhibition was determined as 7.3%.
In the case of `O=C(NCCCN1CCOCC1)c1ccc2c(=O)n(Cc3ccc(F)cc3)c(=O)[nH]c2c1`, the result was inactive.
With `O=C(NCCN1CCCC1)c1ccc2c(=O)n(-c3ccccc3F)c(=O)[nH]c2c1`, the inhibition turned out to be 6.5%.
The same measure, in the same setting: to `CC1CCCCN1CCCNC(=O)c1ccc2c(=O)n(C3CCCCC3)c(=O)[nH]c2c1` (centres undefined) belongs 48.3%.
On to `COc1cccc(-n2c(=O)[nH]c3cc(C(=O)NCCN4CCCCC4)ccc3c2=O)c1`, for which the outcome was inactive.
With `O=C(NCCN1CCCCC1)c1ccc2c(=O)n(Cc3cccc(F)c3)c(=O)[nH]c2c1`, the inhibition came out at 64.6%.
As to `COc1ccc(-n2c(=O)[nH]c3cc(C(=O)NCCCN4CCCC4)ccc3c2=O)cc1`, the outcome was inactive.
As to `CN1CCN(CCCNC(=O)c2ccc3c(=O)n(Cc4cccc(F)c4)c(=O)[nH]c3c2)CC1`, the inhibition came out at 8.3%.
Consider `COc1ccccc1Cn1c(=O)[nH]c2cc(C(=O)NCCCN3CCCCC3C)ccc2c1=O` (centres undefined), for which the inhibition amounted to 12.7%.
As for `COc1cccc(-n2c(=O)[nH]c3cc(C(=O)NCCCN4CCCC4)ccc3c2=O)c1`, the outcome was inactive.
On to `O=C(NCCN1CCCCC1)c1ccc2c(=O)n(-c3ccc(F)cc3)c(=O)[nH]c2c1`, for which the inhibition was found to be 12.5%.
The same measure, in the same setting: to `CCC1CCCCN1CCCNC(=O)c1ccc2c(=O)n(Cc3ccc(F)cc3)c(=O)[nH]c2c1` (centres undefined) belongs 68.3%.
With `O=C(NCCN1CCOCC1)c1ccc2c(=O)n(-c3cccc(F)c3)c(=O)[nH]c2c1`, the inhibition worked out at 3.8%.
For the compound `CCCn1c(=O)[nH]c2cc(C(=O)NCCCN3CCOCC3)ccc2c1=O`, the inhibition amounted to 9.2%.
Still for that read-out and setting: the figure for `CC1CCCCN1CCCNC(=O)c1ccc2c(=O)n(C)c(=O)[nH]c2c1` (centres undefined) is 8.5%.
With `CC1CCCCN1CCCNC(=O)c1ccc2c(=O)n(-c3cccc(F)c3)c(=O)[nH]c2c1` (centres undefined), the outcome was inactive.
The same measure, in the same setting: the entry for `COc1ccc(-n2c(=O)[nH]c3cc(C(=O)NCCCN4CCN(C)CC4)ccc3c2=O)cc1` is “inactive”.
Take `O=C(NCCN1CCCCC1)c1ccc2c(=O)n(C3CCCCC3)c(=O)[nH]c2c1`: the inhibition is 52.2%.
Still for that read-out and setting: the figure for `COc1cccc(Cn2c(=O)[nH]c3cc(C(=O)NCCCN4CCN(C)CC4)ccc3c2=O)c1` is 20.1%; for `O=C(NCCCN1CCOCC1)c1ccc2c(=O)n(-c3ccccc3F)c(=O)[nH]c2c1` it is 2.8%; for `COc1ccc(-n2c(=O)[nH]c3cc(C(=O)NCCN4CCCC4)ccc3c2=O)cc1` it is 10.5%.
Still for that read-out and setting: the figure for `CN1CCN(CCCNC(=O)c2ccc3c(=O)n(-c4ccccc4F)c(=O)[nH]c3c2)CC1` is 2.4%.
Turning to `O=C(NCCN1CCCC1)c1ccc2c(=O)n(-c3cccc(F)c3)c(=O)[nH]c2c1`, the inhibition amounted to 4.3%.
`O=C(NCCN1CCCC1)c1ccc2c(=O)n(Cc3ccccc3F)c(=O)[nH]c2c1`: the inhibition is 24.9%.
Regarding `Cn1c(=O)[nH]c2cc(C(=O)NCCN3CCCC3)ccc2c1=O`, the outcome was inactive.
As for `CC1CCCCN1CCCNC(=O)c1ccc2c(=O)n(Cc3ccc(F)cc3)c(=O)[nH]c2c1` (centres undefined), the inhibition is 56.6%.
In the case of `O=C(NCCN1CCCC1)c1ccc2c(=O)n(Cc3ccc(F)cc3)c(=O)[nH]c2c1`, the inhibition was 47.2%.
Turning to `COc1cccc(Cn2c(=O)[nH]c3cc(C(=O)NCCN4CCCCC4)ccc3c2=O)c1`, the inhibition was determined as 62.9%.
Same read-out and setting: to `COc1ccc(Cn2c(=O)[nH]c3cc(C(=O)NCCN4CCCC4)ccc3c2=O)cc1` belongs 39.4%; to `O=C(NCCN1CCCCC1)c1ccc2c(=O)n(-c3ccccc3F)c(=O)[nH]c2c1`, 7.2%.
On the same count and under the same terms, to `COc1ccc(Cn2c(=O)[nH]c3cc(C(=O)NCCCN4CCCCC4C)ccc3c2=O)cc1` (centres undefined) belongs 42.3%.
In the case of `O=C(NCCN1CCOCC1)c1ccc2c(=O)n(-c3ccc(F)cc3)c(=O)[nH]c2c1`, the result was inactive.
For `O=C(NCCCN1CCOCC1)c1ccc2c(=O)n(-c3cccc(F)c3)c(=O)[nH]c2c1`, the inhibition came to 15.1%.
With `COc1ccc(Cn2c(=O)[nH]c3cc(C(=O)NCCCN4CCOCC4)ccc3c2=O)cc1`, the inhibition came to 36%.
Same read-out and setting: to `O=C(NCCN1CCCCC1)c1ccc2c(=O)n(Cc3ccc(F)cc3)c(=O)[nH]c2c1` belongs 65%; to `Cn1c(=O)[nH]c2cc(C(=O)NCCN3CCCCC3)ccc2c1=O`, 17.6%.
Turning to `O=C(NCCCN1CCOCC1)c1ccc2c(=O)n(C3CCCCC3)c(=O)[nH]c2c1`, the inhibition amounted to 36.3%.
On the same count and under the same terms, to `CCCn1c(=O)[nH]c2cc(C(=O)NCCCN3CCCCC3C)ccc2c1=O` (centres undefined) belongs 12.5%.
Consider `CCCn1c(=O)[nH]c2cc(C(=O)NCCN3CCOCC3)ccc2c1=O`, for which the result was inactive.
Consider `O=C(NCCN1CCCC1)c1ccc2c(=O)n(C3CCCCC3)c(=O)[nH]c2c1`, for which the inhibition was found to be 57.7%.
Consider `CCCn1c(=O)[nH]c2cc(C(=O)NCCCN3CCN(C)CC3)ccc2c1=O`, for which the result was inactive.
Turning to `CCCn1c(=O)[nH]c2cc(C(=O)NCCN3CCCCC3)ccc2c1=O`, the inhibition stood at 18%.
As for `COc1ccccc1-n1c(=O)[nH]c2cc(C(=O)NCCCN3CCCC3)ccc2c1=O`, the inhibition was found to be 1.5%.
Consider `COc1cccc(-n2c(=O)[nH]c3cc(C(=O)NCCCN4CCCCC4C)ccc3c2=O)c1` (centres undefined), for which the inhibition was found to be 12.3%.
On the same count and under the same terms, the figure for `COc1cccc(Cn2c(=O)[nH]c3cc(C(=O)NCCCN4CCCC4)ccc3c2=O)c1` is 13.2%; for `O=C(NCCCN1CCOCC1)c1ccc2c(=O)n(-c3ccc(F)cc3)c(=O)[nH]c2c1` it is 9.2%; for `COc1cccc(-n2c(=O)[nH]c3cc(C(=O)NCCN4CCCC4)ccc3c2=O)c1` it is 13.1%.
The same measure, in the same setting: the figure for `CC1CCCCN1CCCNC(=O)c1ccc2c(=O)n(Cc3cccc(F)c3)c(=O)[nH]c2c1` (centres undefined) is 47.8%.
On the same count and under the same terms, the figure for `CN1CCN(CCCNC(=O)c2ccc3c(=O)n(Cc4ccc(F)cc4)c(=O)[nH]c3c2)CC1` is 25.5%; for `CN1CCN(CCCNC(=O)c2ccc3c(=O)n(C)c(=O)[nH]c3c2)CC1` it is 3.4%.
With `O=C(NCCCN1CCCC1)c1ccc2c(=O)n(-c3cccc(F)c3)c(=O)[nH]c2c1`, the result was inactive.
As to `COc1ccc(Cn2c(=O)[nH]c3cc(C(=O)NCCCN4CCCC4)ccc3c2=O)cc1`, the inhibition is 26.8%.
Same read-out and setting: the figure for `COc1cccc(Cn2c(=O)[nH]c3cc(C(=O)NCCN4CCCC4)ccc3c2=O)c1` is 27.8%; for `O=C(NCCCN1CCCC1)c1ccc2c(=O)n(Cc3ccc(F)cc3)c(=O)[nH]c2c1` it is 34.2%; for `O=C(NCCCN1CCCC1)c1ccc2c(=O)n(Cc3cccc(F)c3)c(=O)[nH]c2c1` it is 9.8%.
For the compound `CC1CCCCN1CCCNC(=O)c1ccc2c(=O)n(Cc3ccccc3F)c(=O)[nH]c2c1` (centres undefined), the inhibition worked out at 13.9%.
The same measure, in the same setting: to `COc1ccc(-n2c(=O)[nH]c3cc(C(=O)NCCCN4CCCCC4C)ccc3c2=O)cc1` (centres undefined) belongs 1.5%; to `CCCn1c(=O)[nH]c2cc(C(=O)NCCN3CCCC3)ccc2c1=O`, 6.7%.
For the compound `COc1ccc(Cn2c(=O)[nH]c3cc(C(=O)NCCN4CCOCC4)ccc3c2=O)cc1`, the outcome was inactive.
`COc1cccc(Cn2c(=O)[nH]c3cc(C(=O)NCCCN4CCCCC4C)ccc3c2=O)c1` (centres undefined): the inhibition worked out at 36.9%.
On the same count and under the same terms, the figure for `COc1cccc(Cn2c(=O)[nH]c3cc(C(=O)NCCCN4CCOCC4)ccc3c2=O)c1` is 28.9%; for `O=C(NCCN1CCCCC1)c1ccc2c(=O)n(-c3cccc(F)c3)c(=O)[nH]c2c1` it is 3.4%.

For a further assay, the target named is T1, Voltage-dependent T-type calcium channel subunit alpha-1G. The experiment in a line: Inhibition of T-type calcium channel Cav3.1 with alpha-1G subunit by patch clamp assay.
Conditions: not given
A general note: In patch-clamp work, channel activity is measured electrically.
`O=C(NCCN1CCCCC1)c1ccc2c(=O)n(Cc3cccc(F)c3)c(=O)[nH]c2c1`: the IC50 was 16.9 µM.
The same measure, in the same setting: the figure for `CCC1CCCCN1CCCNC(=O)c1ccc2c(=O)n(Cc3ccc(F)cc3)c(=O)[nH]c2c1` (centres undefined) is 3.31 µM.
Consider `O=C(NCCN1CCCCC1)c1ccc2c(=O)n(Cc3ccc(Cl)cc3)c(=O)[nH]c2c1`, for which the IC50 is 2.08 µM.
With `CCC1CCCCN1CCNC(=O)c1ccc2c(=O)n(Cc3ccc(OC)cc3)c(=O)[nH]c2c1` (centres undefined), the IC50 stood at 5.97 µM.
Same read-out and setting: the figure for `CCC1CCCCN1CCNC(=O)c1ccc2c(=O)n(Cc3ccc(Cl)cc3)c(=O)[nH]c2c1` (centres undefined) is 3.38 µM; for `CC1CCCCN1CCCNC(=O)c1ccc2c(=O)n(Cc3ccc(F)cc3)c(=O)[nH]c2c1` (centres undefined) it is 4.63 µM; for `O=C(NCCN1CCCCC1)c1ccc2c(=O)n(Cc3ccc(F)cc3)c(=O)[nH]c2c1` it is 9.23 µM.
Same read-out and setting: to `O=C(NCCCN1CCCCC1)c1ccc2c(=O)n(Cc3ccc(Cl)cc3)c(=O)[nH]c2c1` belongs 1.95 µM; to `O=C(NCCN1CCCC1)c1ccc2c(=O)n(C3CCCCC3)c(=O)[nH]c2c1`, 7.96 µM; to `CCC1CCCCN1CCCNC(=O)c1ccc2c(=O)n(Cc3ccc(Cl)cc3)c(=S)[nH]c2c1` (centres undefined), 0.1 µM.
Same read-out and setting: the figure for `CCC1CCCCN1CCNC(=O)c1ccc2c(=O)n(Cc3ccc(F)cc3)c(=O)[nH]c2c1` (centres undefined) is 7.98 µM; for `CCC1CCCCN1CCCNC(=O)c1ccc2c(=O)n(Cc3ccccc3Cl)c(=O)[nH]c2c1` (centres undefined) it is 2.79 µM.
`CC1CCCCN1CCCNC(=O)c1ccc2c(=O)n(Cc3ccc(Cl)cc3)c(=O)[nH]c2c1` (centres undefined): the IC50 stood at 3.72 µM.
Consider `O=C(NCCN1CCCC1)c1ccc2c(=O)n(Cc3ccc(Cl)cc3)c(=O)[nH]c2c1`, for which the IC50 was 2.46 µM.
The same measure, in the same setting: to `CCC1CCCCN1CCCNC(=O)c1ccc2c(=O)n(Cc3ccc(Cl)cc3)c(=O)[nH]c2c1` (centres undefined) belongs 1.52 µM.

In general, inhibition refers to the change of the read-out against control, counted positive when it falls. A word on the IC50: it is the concentration that inhibits the measured activity by half.
